The values that follow come from ChEMBL document CHEMBL1817593, “C5'-Alkyl Substitution Effects on Digitoxigenin α-l-Glycoside Cancer Cytotoxicity” (ACS Med Chem Lett, 2011).

In assay [1] the test system is NCI-H460. Kind of assay: Induction of apoptosis in human NCI-H460 cells in serum free medium at 50 nM after 12 hrs by Hoechst 33342/propidium iodide staining based fluorescence microscopy. It is filed as functional. The method in brief: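 NCI-H460 cells exposed to a single 50 nM concentration for 12 h. Cells stained with Hoechst 33342 and propidium iodide. Blue cells with condensed or fragmented nuclei were scored as apoptotic and red, ruptured cells as necrotic. Result given as % apoptotic cell death; N = 6, one-way ANOVA.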

Assay [2] concerns NCI-H460. The experiment in a line: Cytotoxicity against human NCI-H460 cells assessed as cell death in serum free medium at 10 nM after 12 hrs by Hoechst 33342/propidium iodide staining based fluorescence microscopy. Format: functional. The method, boiled down: (§1)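 NCI-H460 human lung cancer cells exposed 12 h to 10 nM–10 μM drug, including a 50 nM single-concentration test. Nuclei were stained with Hoechst 33342 and necrotic cells with propidium iodide. Apoptotic cells were scored by condensed or fragmented blue nuclei and necrotic cells by red PI staining. Total cell death (apoptosis plus necrosis) was recorded; N = 6.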

The test system of assay [3] is NCI-H460. The experiment in a line: Cytotoxicity against human NCI-H460 cells assessed as cell death in serum free medium at 25 nM after 12 hrs by Hoechst 33342/propidium iodide staining based fluorescence microscopy. Format: functional. The method, boiled down:
as §1

Assay [4] concerns NCI-H460. Kind of assay: Cytotoxicity against human NCI-H460 cells assessed as cell death in serum free medium at 50 nM after 12 hrs by Hoechst 33342/propidium iodide staining based fluorescence microscopy. It is filed as functional. The method, boiled down:
as §1

Assay [5] relates to NCI-H460. Kind of assay: Cytotoxicity against human NCI-H460 cells assessed as cell death in serum free medium at 75 nM after 12 hrs by Hoechst 33342/propidium iodide staining based fluorescence microscopy. Format: functional. The method, boiled down:
as §1

For assay [6], the system named is NCI-H460. Kind of assay: Cytotoxicity against human NCI-H460 cells assessed as cell death in serum free medium at 100 nM after 12 hrs by Hoechst 33342/propidium iodide staining based fluorescence microscopy. It is filed as functional. The method, boiled down:
as §1

The test system of assay [7] is NCI-H460. The experiment in a line: Cytotoxicity against human NCI-H460 cells assessed as cell death in serum free medium at 250 nM after 12 hrs by Hoechst 33342/propidium iodide staining based fluorescence microscopy. It is filed as functional. The method, boiled down:
as §1

Assay [8] has as its system NCI-H460. The experiment in a line: Cytotoxicity against human NCI-H460 cells assessed as cell death in serum free medium at 500 nM after 12 hrs by Hoechst 33342/propidium iodide staining based fluorescence microscopy. It is filed as functional. The method in brief:
as §1

The test system of assay [9] is NCI-H460. Kind of assay: Cytotoxicity against human NCI-H460 cells assessed as cell death in serum free medium at 1000 nM after 12 hrs by Hoechst 33342/propidium iodide staining based fluorescence microscopy. Format: functional. The method, boiled down:
as §1

Assay [10] deals with NCI-H460. The experiment in a line: Cytotoxicity against human NCI-H460 cells assessed as cell death in serum free medium at 10000 nM after 12 hrs by Hoechst 33342/propidium iodide staining based fluorescence microscopy. It is filed as functional. The method, boiled down: as §1
The test system of assay [11] is NCI-H460. Kind of assay: Induction of apoptosis in human NCI-H460 cells in serum free medium after 12 hrs by Hoechst 33342/propidium iodide staining based fluorescence microscopy. It is filed as functional, cell-based. As to conditions: for IC50: NCI-H460, 12 h. The method in brief:
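NCI-H460 cells treated for 12 h at 10 nM to 10 μM. Total cell death (apoptosis plus necrosis) scored by Hoechst 33342/propidium iodide staining, with N = 6 and two-way ANOVA. IC50 obtained by nonlinear regression. Table values are the mean of three independent experiments with duplicate determinations.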

The subject of assay [12] is NCI-H460. The experiment in a line: Cytotoxicity against human NCI-H460 cells assessed as cell viability at 1 nM after 48 hrs by MTT assay. It is filed as functional. As to conditions: NCI-H460, 48 h, read-out: Activity. The method in brief:
(§2)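 Viability of NCI-H460 cells was measured by MTT (mitochondrial enzymatic activity) after 48 h exposure, within a dose series spanning 1 nM–10 μM. N = 9, analysed by two-way ANOVA.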
On the technique in general: Tetrazolium assays rely on reduction of a dye to a coloured formazan, in cell work by metabolically active cells.

In assay [13] the test system is NCI-H460. The experiment in a line: Cytotoxicity against human NCI-H460 cells assessed as cell viability at 10 nM after 48 hrs by MTT assay. Format: functional. The following applies: NCI-H460, 48 h, read-out: Activity. The method in brief: as §2
Assay [14] has as its system NCI-H460. The experiment in a line: Cytotoxicity against human NCI-H460 cells assessed as cell viability at 25 nM after 48 hrs by MTT assay. It is filed as functional. The following applies: NCI-H460, 48 h, read-out: Activity. The method, boiled down:
as §2

Assay [15] concerns NCI-H460. The experiment in a line: Cytotoxicity against human NCI-H460 cells assessed as cell viability at 50 nM after 48 hrs by MTT assay. It is filed as functional. The following applies: NCI-H460, 48 h, read-out: Activity. The method in brief: as §2
The test system of assay [16] is NCI-H460. Kind of assay: Cytotoxicity against human NCI-H460 cells assessed as cell viability at 100 nM after 48 hrs by MTT assay. It is filed as functional. The following applies: NCI-H460, 48 h, read-out: Activity. The method, boiled down:
as §2

Assay [17] relates to NCI-H460. The experiment in a line: Cytotoxicity against human NCI-H460 cells assessed as cell viability at 500 nM after 48 hrs by MTT assay. The following applies: NCI-H460, 48 h, read-out: Activity. It is filed as functional. The method in brief:
as §2

In assay [18] the test system is NCI-H460. Kind of assay: Cytotoxicity against human NCI-H460 cells assessed as cell viability at 1000 nM after 48 hrs by MTT assay. Format: functional. As to conditions: NCI-H460, 48 h, read-out: Activity. The method, boiled down: as §2
The subject of assay [19] is NCI-H460. The experiment in a line: Cytotoxicity against human NCI-H460 cells assessed as cell viability after 48 hrs by MTT assay. As to conditions: NCI-H460, 48 h. Format: functional. The method in brief:
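NCI-H460 cells were exposed to drug for 48 h, and viability was read by MTT as mitochondrial enzymatic activity. GI50 was derived from dose-response curves (1 nM–10 μM). Values are from three independent experiments with duplicate determinations, given with standard error of the mean.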

In assay [20] the test system is NCI-H460. Kind of assay: Growth inhibition of human NCI-H460 cells after 48 hrs by MTT assay. Format: functional. The method in brief:
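NCI-H460 viability measured by MTT (mitochondrial enzymatic activity) after 48 h exposure at 1 nM to 10 μM. GI50 derived from dose-response curves, with N = 9 and two-way ANOVA. Values are the mean of three independent experiments with duplicate determinations.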

The subject of assay [21] is NCI-H460. Kind of assay: Ratio of digitoxin IC50 to compound IC50 for human NCI-H460 cells after 12 hrs by Hoechst 33342/propidium iodide staining based fluorescence microscopy. Format: functional.

What is called IC50 is the concentration that gives 50% inhibition. What is called GI50 is the concentration that inhibits growth by half. As to `CC[C@@H]1O[C@@H](O[C@H]2CC[C@@]3(C)[C@H](CC[C@@H]4[C@@H]3CC[C@]3(C)[C@@H](C5=CC(=O)OC5)CC[C@]43O)C2)[C@H](O)[C@H](O)[C@H]1O`, the Activity in the assay on NCI-H460 [1] worked out at 30.625%; with NCI-H460 [2], 15.02%; in the assay on NCI-H460 [3] it was 24.93%; with NCI-H460 [4], 42.16%; in the assay on NCI-H460 [5], 71.83%; in the assay on NCI-H460 [6] it was 80.15%. Further, the Activity with NCI-H460 [7] is 98.51%; in the assay with NCI-H460 [8], 100%; with NCI-H460 [9] it was 100%; in the assay with NCI-H460 [10] it was 100%; in the assay on NCI-H460 [11] it was “Dose-dependent effect”. Also, the IC50 in the assay on NCI-H460 [11] came to 56.9 nM. For the same molecule, in the assay on NCI-H460 [12], the viability at 0.001 µM was 73.2%. Besides, the viability at 0.01 µM in the assay on NCI-H460 [13] is 20%. The viability at 0.025 µM in the assay with NCI-H460 [14] amounted to 10.3%. Moreover, the viability at 0.05 µM in the assay with NCI-H460 [15] worked out at 8.28%. Besides, the viability at 0.1 µM in the assay with NCI-H460 [16] worked out at 6.64%. In the assay on NCI-H460 [17], the viability at 0.5 µM stood at 6.13%. For the same molecule, the viability at 1 µM in the assay on NCI-H460 [18] was determined as 5.71%. Further, the GI50 in the assay with NCI-H460 [19] was 2.14 nM; in the assay with NCI-H460 [20], “Dose-dependent effect”; in the assay on NCI-H460 [20] (NCI-H460, 48 h), 2 nM.

As to `C[C@@H]1O[C@@H](O[C@H]2CC[C@@]3(C)[C@H](CC[C@@H]4[C@@H]3CC[C@]3(C)[C@@H](C5=CC(=O)OC5)CC[C@]43O)C2)[C@H](O)[C@H](O)[C@H]1O`, the Activity in the assay with NCI-H460 [1] is on record as 41.603%; with NCI-H460 [2], 16.47%; in the assay on NCI-H460 [3], 24.53%; with NCI-H460 [4], 48.79%; with NCI-H460 [5] it was 78.16%; in the assay with NCI-H460 [6], 89.5%. The Activity in the assay on NCI-H460 [7] was 100%; in the assay on NCI-H460 [8], 100%; with NCI-H460 [9], 100%; in the assay on NCI-H460 [10], 100%; in the assay on NCI-H460 [11] it was “Dose-dependent effect”. In the assay with NCI-H460 [11], this molecule showed an IC50 of 51.7 nM. Besides, the “Ratio IC50” value in the assay on NCI-H460 [21] is listed as 4. The viability at 0.001 µM with NCI-H460 [12] was 77.8%. In addition, the viability at 0.01 µM in the assay with NCI-H460 [13] came to 11.8%. Besides, the viability at 0.025 µM with NCI-H460 [14] was 8.72%. In addition, the viability at 0.05 µM in the assay with NCI-H460 [15] was 7.16%. Further, the viability at 0.1 µM with NCI-H460 [16] came out at 6.11%. Also, in the assay with NCI-H460 [17], the viability at 0.5 µM came out at 5.81%. Also, the viability at 1 µM with NCI-H460 [18] was 5.46%. In addition, the GI50 with NCI-H460 [19] is 2.1 nM; in the assay with NCI-H460 [20], “Dose-dependent effect”; in the assay on NCI-H460 [20] (NCI-H460, 48 h), 2 nM.

Consider `CC(C)C[C@@H]1O[C@@H](O[C@H]2CC[C@@]3(C)[C@H](CC[C@@H]4[C@@H]3CC[C@]3(C)[C@@H](C5=CC(=O)OC5)CC[C@]43O)C2)[C@H](O)[C@H](O)[C@H]1O`, for which the Activity with NCI-H460 [1] came to 9.9487%; in the assay on NCI-H460 [2] it was 12.15%; in the assay on NCI-H460 [3], 14.36%; in the assay with NCI-H460 [4], 17.66%; with NCI-H460 [5] it was 24.5%; with NCI-H460 [6], 36.73%. The Activity in the assay with NCI-H460 [7] was 68.62%; in the assay with NCI-H460 [8], 100%; in the assay with NCI-H460 [9], 100%; in the assay with NCI-H460 [10] it was 100%; in the assay on NCI-H460 [11] it was “Dose-dependent effect”. Further, the midpoint of inhibition in the assay with NCI-H460 [11], the IC50, lay at 167 nM. Besides, the viability at 0.001 µM in the assay on NCI-H460 [12] was 82.4%. In addition, the viability at 0.01 µM in the assay with NCI-H460 [13] came to 57.7%. In addition, in the assay with NCI-H460 [14], the viability at 0.025 µM is 40.6%. The viability at 0.05 µM with NCI-H460 [15] was found to be 26.1%. Further, the viability at 0.1 µM in the assay on NCI-H460 [16] came to 12.4%. Further, the viability at 0.5 µM in the assay on NCI-H460 [17] came to 6.69%. Also, in the assay on NCI-H460 [18], the viability at 1 µM is 5.9%. For the same molecule, the GI50 in the assay with NCI-H460 [19] is 13.4 nM; in the assay on NCI-H460 [20] it was “Dose-dependent effect”; in the assay on NCI-H460 [20] (NCI-H460, 48 h), 13 nM.
